Assay results from ChEMBL document CHEMBL3120069, “Chemical genetics-based discovery of indole derivatives as HCV NS5B polymerase inhibitors” (Eur J Med Chem, 2014).

Experiments:
[1] = system: Hepatitis C virus; test: Antiviral activity against Hepatitis C virus JFH-1 J6 genotype 2a infected in human Huh7.5 cells assessed as inhibition of viral core synthesis at 10 uM by Western blot analysis; type: functional, organism-based; conditions: Hepacivirus hominis, subtype 2a JFH1 J6, Huh-7, TDE = time-dependent effect
Outline: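 J6/JFH1 RNA-transfected Huh7.5 cells on 10 µM compound, lysed at 24, 48, 72 h. HCV core and β-actin probed by Western blot, core intensity normalised to β-actin; T1/2 from the time-response curve.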

[2] = system: Hepatitis C virus; test: Antiviral activity against Hepatitis C virus JFH-1 J6 genotype 2a infected in human Huh7.5 cells assessed as inhibition of viral RNA replication at 10 uM by real time qRT-PCR analysis; type: functional, organism-based; conditions: Hepacivirus hominis, subtype 2a JFH1 J6, Huh-7, TDE = time-dependent effect
Outline: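 J6/JFH1 RNA-transfected Huh7.5 cells held at 10 µM compound for increasing periods; HCV and host GAPDH RNA measured by real-time qRT-PCR. Triplicates, mean ± SD; T1/2 for halving viral RNA from the time-response curve.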

[3] = system: Hepatitis C virus; test: Antiviral activity against Hepatitis C virus Con1 Bart79I genotype 1b expressing NS5A S2204I mutant infected in human Huh7.5 cells assessed as inhibition of viral RNA replication at 10 uM by real time qRT-PCR analysis; type: functional, organism-based; conditions: Hepacivirus hominis, subtype 1b Con1 Bart79I, Huh-7, TDE = time-dependent effect
Outline: (§1)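 Huh7.5 cells stably carrying Bart79I genotype 1b subgenomic replicon (G418 750 mg/ml selection, 3 weeks), 3×10⁵ cells/well with DMSO or compound. Dose series over 72 h, or 10 M for increasing periods. Viral and host GAPDH RNA measured by real-time qRT-PCR. EC50 and T1/2 taken from response curves of triplicate experiments.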

[4] = Inhibition of recombinant HCV N-terminal hexahistidine-tagged NS5B Cdelta21 RdRp expressed in Escherichia coli assessed as incorporation of [alpha-32P]-UTP in RNA after 2 hrs by autoradiographic analysis; set-up: species or system Hepacivirus hominis
Outline: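 N-terminal His6-tagged recombinant HCV NS5B from E. coli, primer-dependent elongation with poly(A) template (1 µg) and oligo(U)20 (10 pmol). Buffer: 50 mM Tris-HCl pH 7.5, 50 mM NaCl, 100 mM K glutamate, 2 mM MgCl2, 1 mM DTT, RNase inhibitor, UTP plus [α-³²P]UTP. Increasing compound concentrations; IC50 from dose-response curve.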

[5] = system: Hepatitis C virus; test: Antiviral activity against Hepatitis C virus Con1 Bart79I genotype 1b expressing YFP infected in human Huh7.5 cells assessed as NS5A S2204I mutant synthesis at 10 uM after 72 hrs by FACS analysis (reference value: 52.2%); type: functional, Hepacivirus hominis, subtype 1b Con1 Bart79I, Huh-7
Outline: (§2)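 Huh7.5 cells stably carrying Bart79I-YFP subgenomic replicon (G418 selection), treated with DMSO or compound. Dose series over 5 days (120 h), or 10 M with sampling at 24, 48, 72 h. Cells washed, resuspended in PBS, and NS5A-YFP-positive cells counted by FACS. EC50 and T1/2 taken from response curves.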

[6] = system: Hepatitis C virus; test: Antiviral activity against Hepatitis C virus Con1 Bart79I genotype 1b expressing YFP infected in human Huh7.5 cells assessed as NS5A S2204I mutant synthesis at 10 uM after 48 hrs by FACS analysis (reference value: 52.2%); type: functional, Hepacivirus hominis, subtype 1b Con1 Bart79I, Huh-7; outline: as §2
[7] = system: Hepatitis C virus; test: Antiviral activity against Hepatitis C virus Con1 Bart79I genotype 1b expressing YFP infected in human Huh7.5 cells assessed as NS5A S2204I mutant synthesis at 5 uM after 120 hrs by FACS analysis (reference value: 66%); type: functional, Hepacivirus hominis, subtype 1b Con1 Bart79I, Huh-7; outline: as §2
[8] = system: Hepatitis C virus; test: Antiviral activity against Hepatitis C virus Con1 Bart79I genotype 1b expressing YFP infected in human Huh7.5 cells assessed as NS5A S2204I mutant synthesis at 2 uM after 120 hrs by FACS analysis (reference value: 66%); type: functional, Hepacivirus hominis, subtype 1b Con1 Bart79I, Huh-7; outline: as §2
[9] = system: Hepatitis C virus; test: Antiviral activity against Hepatitis C virus Con1 Bart79I genotype 1b expressing YFP infected in human Huh7.5 cells assessed as NS5A S2204I mutant synthesis at 1 uM after 120 hrs by FACS analysis (reference value: 66%); type: functional, Hepacivirus hominis, subtype 1b Con1 Bart79I, Huh-7; outline: as §2
[10] = system: Hepatitis C virus; test: Antiviral activity against Hepatitis C virus Con1 Bart79I genotype 1b infected in human Huh7.5 cells assessed as time required for reducing NS5A S2204I mutant level by half at 10 uM by Western blot analysis; type: functional, organism-based; conditions: Hepacivirus hominis, subtype 1b Con1 Bart79I, Huh-7
Outline: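 Bart79I replicon Huh7.5 cells, 1.5×10⁵/well, treated with DMSO or compound. Dose series for 5 days (120 h), or 10 M for 24, 48, 72 h. Lysed in RIPA with protease inhibitors and protein quantified by Bradford. NS5A and β-actin measured by Western blot, with NS5A normalized to β-actin. EC50 and T1/2 taken from response curves.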

[11] = Ratio of antiviral activity against Hepatitis C virus Con1 Bart79I genotype 1b expressing NS5A S2204I mutant infected in human Huh7.5 cells assessed as time required for reducing viral RNA level by half to antiviral activity against Hepatitis C virus JFH-1 J6 genotype 2a infected in human Huh7.5 cells assessed as time required for reducing viral RNA level by half; type: functional, Huh-7
[12] = Selectivity ratio of EC50 for Hepatitis C virus JFH-1 J6 genotype 2a to EC50 for Hepatitis C virus Con1 Bart79I genotype 1b expressing NS5A S2204I mutant; type: functional
[13] = system: Hepatitis C virus; test: Antiviral activity against Hepatitis C virus Con1 Bart79I genotype 1b expressing NS5A S2204I mutant infected in human Huh7.5 cells assessed as time required for reducing viral RNA level by half at 10 uM by real time qRT-PCR analysis; type: functional, organism-based; conditions: Hepacivirus hominis, subtype 1b Con1 Bart79I, Huh-7; outline: as §1
[14] = system: Hepatitis C virus; test: Antiviral activity against Hepatitis C virus Con1 Bart79I genotype 1b expressing NS5A S2204I mutant infected in human Huh7.5 cells assessed as inhibition of viral RNA replication after 72 hrs by real time qRT-PCR analysis; type: functional, organism-based; conditions: subtype 1b Con1 Bart79I; outline: as §1
[15] = system: Hepatitis C virus; test: Antiviral activity against Hepatitis C virus JFH-1 J6 genotype 2a infected in human Huh7.5 cells assessed as inhibition of viral RNA replication after 72 hrs by real time qRT-PCR analysis; type: functional, organism-based
[16] = system: Hepatitis C virus; test: Antiviral activity against Hepatitis C virus JFH-1 J6 genotype 2a infected in human Huh7.5 cells assessed as time required for reducing viral RNA level by half at 10 uM by luciferase reporter gene assay; type: functional, organism-based; conditions: Hepacivirus hominis, subtype 2a JFH1 J6, Huh-7
Outline: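 Rluc-J6/JFH1 RNA-transfected Huh7.5 cells given 10 µM compound; renilla luciferase and cell viability measured at 24, 48, 72 h. T1/2 for halving replication taken from the time-response curve.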

[17] = Selectivity index, ratio of CC50 for human Huh7.5 cells to EC50 for Hepatitis C virus JFH-1 J6 genotype 2a infected in human Huh7.5 cells; type: toxicity, cell-based, Huh-7; conditions: read-out: Ratio CC50/EC50
[18] = Cytotoxicity against human Huh7.5 cells assessed as cell viability after 72 hrs by MTT assay; type: cell-based, Huh-7
[19] = system: Hepatitis C virus; test: Antiviral activity against Hepatitis C virus JFH-1 J6 genotype 2a infected in human Huh7.5 cells assessed as inhibition of viral RNA replication after 72 hrs by luciferase reporter gene assay; type: functional, organism-based, Hepacivirus hominis; conditions: subtype 2a JFH1 J6, Huh-7, 72 h

C/C(=C\c1c[nH]c2ccc(C#N)cc12)C(=O)Nc1ccc(C(C)(C)C)cc1
inhibition [1]: tde
inhibition [2]: tde
inhibition [3]: tde
IC50 [4]: 0.292 µM
Activity [5]: 0.6%
Activity [6]: 11.8%
Activity [7]: 0.7%
Activity [8]: 4.2%
Activity [9]: 38.4%
T1/2 [10]: 31.7 h
Ratio [11]: 1.8
Ratio EC50 [12]: 3.2
T1/2 [13]: 31.5 h
inhibition ([14]; Hepacivirus hominis, Huh-7): Dose-dependent effect
EC50 ([14]; Huh-7, 72 h): 0.6 µM
inhibition ([15]; Hepacivirus hominis, subtype 2a JFH1 J6, Huh-7): Dose-dependent effect
EC50 ([15]; subtype 2a JFH1 J6, Huh-7, 72 h): 1.9 µM
T1/2 [16]: 16.4 h
selectivity ratio [17]: 56.9
CC50 at 72 h [18]: 61.8 µM
EC50 [19]: 1.1 µM
EC90 [19]: 2.1 µM
